# Experimental data collected from several papers.
# Compare with care: the assays were run in different laboratories.
# Target: Serine/threonine-protein kinase DCLK1 (DCLK1, Homo sapiens, UniProt O15075)
# Method: competition with immobilised ligand
# One construct used (O15075 1-740): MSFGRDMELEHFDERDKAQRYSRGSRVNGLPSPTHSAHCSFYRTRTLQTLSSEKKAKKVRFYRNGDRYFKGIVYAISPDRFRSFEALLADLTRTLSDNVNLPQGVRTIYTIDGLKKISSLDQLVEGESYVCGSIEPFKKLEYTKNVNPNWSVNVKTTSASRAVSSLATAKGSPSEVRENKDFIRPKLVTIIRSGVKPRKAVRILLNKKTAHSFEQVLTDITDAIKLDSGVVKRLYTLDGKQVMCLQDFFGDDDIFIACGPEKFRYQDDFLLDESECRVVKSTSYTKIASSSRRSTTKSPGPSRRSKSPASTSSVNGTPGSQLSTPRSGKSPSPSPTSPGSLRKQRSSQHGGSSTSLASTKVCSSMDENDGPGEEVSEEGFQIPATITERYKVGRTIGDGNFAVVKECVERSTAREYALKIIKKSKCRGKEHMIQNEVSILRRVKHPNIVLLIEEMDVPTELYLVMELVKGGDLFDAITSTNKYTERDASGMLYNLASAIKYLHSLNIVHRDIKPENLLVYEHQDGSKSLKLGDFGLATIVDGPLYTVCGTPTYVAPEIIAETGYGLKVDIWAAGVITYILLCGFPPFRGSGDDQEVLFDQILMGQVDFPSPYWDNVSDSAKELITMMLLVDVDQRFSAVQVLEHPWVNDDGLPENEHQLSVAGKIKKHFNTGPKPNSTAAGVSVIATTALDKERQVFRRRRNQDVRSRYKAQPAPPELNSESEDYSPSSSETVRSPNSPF
Structure (SMILES),observed,tested at,remaining binding
COc1cc(N2CCN(C)CC2)ccc1Nc1ncc2c(n1)N(C)c1ccccc1C(=O)N2CC(F)(F)F,binding,1 µM,< 10%
Cc1cc(-c2cc(C(F)(F)F)ccc2O[C@H]2C[C@@]2(CNS(=O)(=O)c2ccc([N+](=O)[O-])cc2)c2ccc(F)cc2F)[nH]n1,cell-free assay,0.3 µM,32%
Nc1ncc2c(n1)-c1c([nH]c3ccc(C#CC4CC4)cc13)CCCC2,binding,1 µM,100%
COc1ccnn2ncc(-c3ccnc(N(C)C)n3)c12,binding,1 µM,80%
O=C(Nc1c[nH]nc1C(=O)NC1CCNCC1)c1cc(F)cc(F)c1,binding,1 µM,79%
O=C(c1ccc(Nc2nccc(-c3cc4ccccc4s3)n2)cc1)N1CCC(N2CCCC2)CC1,binding,1 µM,86%
CN([C@@H]1CCc2c(CC(=O)O)c3cc(S(C)(=O)=O)ccc3n2C1)S(=O)(=O)c1ccc(F)cc1,cell-free assay,1 µM,79%
C[C@@H]1CCN(c2nccc(-c3cnn4ncccc34)n2)C1,binding,1 µM,84%
COc1cc(C(=O)N2CCC(N3CCN(C)CC3)CC2)ccc1Nc1ncc2c(n1)N(C)c1ccccc1C(=O)N2C,binding,10 µM,4.2%
CC(C)(C)c1ccc(-c2nc(CBr)nn2-c2cccc(O)c2)cc1,cell-free assay,10 µM,100%
Cc1cnn2ncc(-c3ccnc(N(C)C)n3)c2c1,binding,1 µM,91%
C[C@@H]1CN(c2ccc3ncc(-c4ccc5[nH]nc(C6CC6)c5c4)n3n2)C[C@H](C)O1,binding,50 nM,84%
COc1ncc2cc3ccccc3nc2c1C#N,cell-free assay,5 µM,98%
Nc1c(C(=O)NCc2ccc(C(=O)NCCCC3CCCCC3)cc2)cnn1-c1ccccc1,cell-free assay,0.1 µM,100%
COc1cnc(Nc2cccc(S(N)(=O)=O)c2)nc1N1CCN(c2ccccc2)CC1,binding,1 µM,92%
O=C(N1CCS(=O)(=O)CC1)N1C[C@H](c2ccc(OC(F)(F)F)cc2)C[C@H](c2nc(C3CC3)no2)C1,cell-free assay,1 µM,100%
CN(C)c1nccc(-c2cnc3ncccn23)n1,binding,1 µM,61%
CCC(=N\O)/C(C)=C/c1ccc(F)cc1,cell-free assay,1 µM,93%
N[C@H]1CCN(c2nccc(-c3cnn4ncccc34)n2)C1,binding,1 µM,83%
O=C(c1ccc(Nc2ncc(Cl)c(-c3ccc(Cl)s3)n2)cc1)N1CCC(N2CCCC2)CC1,binding,1 µM,69%
Cc1nccc(COC(=O)N2C[C@@H]3[C@@H](CNC(=O)c4ccc5[nH]nnc5c4)[C@@H]3C2)n1,cell-free assay,1 µM,90%
c1cnn2ncc(-c3ccnc(N4CCC45COC5)n3)c2c1,binding,1 µM,82%
Cc1noc([C@H]2C[C@@H](c3ccc(C(F)(F)F)cc3)CN(C(=O)N3CCS(=O)(=O)C3)C2)n1,cell-free assay,1 µM,75%
O=C(c1ccc(Nc2ncc(Cl)c(-c3cc4ccccc4s3)n2)cc1)N1CCC(N2CCCC2)CC1,binding,1 µM,100%
COCCOc1nc(-c2ccc(Cl)nc2)nc2c1CN(C(=O)c1ncn3ccccc13)CC2,cell-free assay,0.1 µM,100%
c1cncc(-c2cccc(Nc3nccc(NC4CCCCC4)n3)c2)c1,binding,10 µM,92%
